Screening results deposited in PubChem BioAssay by The Scripps Research Institute Molecular Screening Center.
The list is not random: actives were taken first. Their share in the collection is about 1.8%.
NPY-Y2 PAM-ag – NPY-Y2 potentiators or agonists, primary screen, cell-based. Neuropeptide Y receptor type 2 (Homo sapiens), P49146. cells expressing NPY-Y2, potentiator/agonist read-out. activation, % at 3.6 µM. 220,000 tested, 0.45% active. AID 1359, 2008; in the data active means activation above about 27%;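 further: cells stimulated with NPY near EC25 plus isoproterenol at EC100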
NPY Y2 blocker – NPY-Y2 receptor antagonists, primary screen, cell-based | Neuropeptide Y receptor type 2 (Homo sapiens), P49146 | NPY-Y2 expressing cells, antagonist mode | inhibition, % at 2.7 µM | 140,000 tested, 0.99% active | AID 793, 2007
NPY1 pot ag – NPY-Y1 receptor potentiators or agonists, primary screen, cell-based; activation, % at 3.6 µM; NPY-Y1 expressing cells, potentiator/agonist activation; 220,000 tested, 0.37% active; Neuropeptide Y receptor type 1 (Homo sapiens), P25929; in the data active means activation above about 33%, passing the limit was not always enough;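 further: cells stimulated with NPY at EC10 then isoproterenol at EC100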
Target sequence (P25929 whole entry, looked up): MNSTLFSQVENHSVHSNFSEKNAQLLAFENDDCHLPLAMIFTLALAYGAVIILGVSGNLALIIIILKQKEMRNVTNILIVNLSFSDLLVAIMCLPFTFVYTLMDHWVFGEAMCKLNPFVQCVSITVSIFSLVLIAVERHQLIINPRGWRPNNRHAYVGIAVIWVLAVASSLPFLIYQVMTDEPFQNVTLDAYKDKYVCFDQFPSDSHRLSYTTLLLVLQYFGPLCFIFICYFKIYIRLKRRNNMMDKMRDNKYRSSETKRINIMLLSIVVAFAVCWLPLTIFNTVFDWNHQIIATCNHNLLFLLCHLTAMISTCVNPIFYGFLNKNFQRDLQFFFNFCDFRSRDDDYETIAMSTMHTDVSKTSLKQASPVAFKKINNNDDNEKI
NPY Y1 blocker – NPY-Y1 receptor antagonists, primary screen, cell-based | Neuropeptide Y receptor type 1 (Homo sapiens), P25929 | HEK293-CNG Y1 cells, membrane potential fluorescence; NPY at EC95, then isoproterenol | inhibition, % at 3.6 µM | 200,000 tested, 1% active | AID 1040, 2008;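 active means inhibition above the campaign mean inhibition of all tested compounds plus 3 SD, cut at about 20% in these data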
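Assay system: HEK293 Y1/CNG channel cell line; Doses: single compound dose of 3.6 µM, 0.4% DMSO; Timing: dye 3 h, compound 60 min room temperature, stimulation 45 min; Technique: Membrane-potential fluorescent dye readout; Measure: % inhibition of NPY effect.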
NPY1 antag ctr – NPY-Y1 receptor antagonists, selectivity check, counter-screen for NPY-Y2 antagonist project, cell-based. shares compounds with NPY Y2 blocker. cell-based NPY-Y1 antagonism counterscreen. inhibition, % at 3.6 µM. 710 tested, 19% active. AID 1256, 2008; in the data active means inhibition above about 20%;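 further: cells challenged with NPY then isoproterenol with cAMP sensed through a CNG channel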
NPY-Y2 ant conf – NPY-Y2 receptor antagonists, retest of hits, confirmation, HEK293-CNG cells, membrane potential fluorescence, triplicate. shares compounds with NPY Y2 blocker. 710 tested, 32% active. inhibition, % at 2.8 µM. HEK293 NPY-Y2 CNG channel;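 active means mean inhibition of triplicate wells above the hit cutoff set in the primary screen, cut at about 17% in these data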
NPY-Y1 ant conf – NPY-Y1 receptor antagonists, retest of hits, confirmation, HEK293-CNG cells, membrane potential fluorescence, triplicate. inhibition, % at 3.6 µM. cAMP; NPY challenge against isoproterenol-raised cAMP. AID 1254, 2008. 1,200 tested, 21% active. shares compounds with NPY Y1 blocker; in the data active means inhibition above about 20%
NPY-Y2 antag ct – NPY-Y2 receptor antagonists, selectivity check, confirmation, counter-screen for NPY-Y1 antagonist project, HEK293-CNG cells, membrane potential fluorescence, triplicate. antagonism; cells given NPY, then isoproterenol. shares compounds with NPY Y1 blocker. inhibition, % at 3.6 µM. 1,200 tested, 28% active. AID 1255, 2008
Hits are given with their value; - = inactive; . = no result given. Unless noted, no stated cut-off is given here; in the data, active means inhibition above about 17%; inactive means the rest.

SMILES	NPY-Y2 PAM-ag	NPY Y2 blocker	NPY1 pot ag	NPY Y1 blocker	NPY-Y1 ant conf	NPY-Y2 antag ct	others
Nc1nc(N2CCN(C/C=C/c3ccccc3)CC2)nc2ccccc12	-	-	-	22	-	-
Cc1ccc(S(=O)(=O)CCSC(=N)N)cc1	-	.	-	-	.	.
O=C(COC(=O)CSc1ccc2ccccc2c1Br)NC1CC1	-	.	-	25.1	-	-
CCOC(=O)CSc1nc2ccccc2c(=O)n1CC(C)C	-	.	-	20	.	.
COc1cccc2c3c(c(C)nc12)CCN3c1ccccc1	-	.	-	23.5	-	21.2
O=C(NCc1cccnc1)c1ccc(CS(=O)(=O)Cc2ccc(Cl)cc2)o1	-	-	-	-	.	.
CCCn1c(C(=O)OC)cc2c1ccn2-c1ccc(F)cc1	-	-	-	55	-	-
CC(NC(=O)C(=O)NCCCn1ccnc1)c1ccccc1 (stereo unspecified)	-	.	-	-	.	.
O=C(CSc1nnc(-c2cccs2)n1CC1CCCO1)N1CCCC1 (stereo unspecified)	-	.	-	-	.	.
CC(O)CNCc1ccc(-c2ccccc2)cc1 (stereo unspecified)	-	-	-	-	.	.
COc1ccc2cc(Br)ccc2c1CC(=O)N(C)C	-	.	-	-	.	.
O=C(CN1CCCCC1)Nc1ccccc1-c1ccccc1	-	-	-	-	.	.
Cc1ccc(C(O)(c2ccccc2)c2ccccc2C(C)N(C)C)c(C)c1 (stereo unspecified)	-	-	-	25	21	32
CCN(CC)c1ccc(C=Nc2cc(C)cc(C)c2)c(O)c1	-	-	-	-	.	.
COc1ccc(CC(=O)Nc2c3c(nn2-c2cccc(Cl)c2)CS(=O)(=O)C3)cc1	-	-	-	-	.	.
CCOC(=O)c1ccc(Nc2ncnc3ccc(C)cc23)cc1	-	-	-	45.2	-	-
N#Cc1ccc(CSc2nnc(-c3ccccc3)n2Cc2ccco2)cc1	-	-	-	32.8	-	-
Cc1ccc(-n2cc(CNCCCn3ccnc3C)c(-c3ccc(F)cc3)n2)cc1	-	.	-	28.0	25.2	34.6
CCCC(=O)Nc1nnc(SCC(=O)N2CCN(c3ccccc3)CC2)s1	-	.	-	.	.	.
Cc1cc(S(=O)(=O)N2CCCC2)ccc1OCC(=O)N1CCOCC1	-	-	-	-	.	.
c1ccc(CN(Cc2ccco2)C(c2ccncc2)c2nnnn2C2CCCC2)cc1 (stereo unspecified)	-	-	-	26	-	-
CC(C)c1cccc(C(C)C)c1NC(=O)c1ccc(OCC(=O)NCc2ccccc2)cc1	-	-	-	-	.	.
O=c1nc2n(c3sc4c(c13)CCCC4)C(CBr)CS2 (stereo unspecified)	-	-	-	-	.	.
CCc1ccccc1NC(=S)N1CCN(c2ccccn2)CC1	-	-	-	-	.	.
CCOc1ncccc1C(=O)N1CCN(c2cccc(C)c2C)CC1	-	.	-	24	-	-
SMILES	NPY-Y2 PAM-ag	NPY Y2 blocker	NPY1 pot ag	NPY Y1 blocker	NPY-Y1 ant conf	NPY-Y2 antag ct	others
Cc1ccc(NC(=S)NNC(=S)Nc2ccc(C)cc2C)cc1	-	.	-	22.0	-	17.1
O=C(c1ccco1)N(CCC(c1ccccc1)c1ccco1)Cc1ccc(F)cc1 (stereo unspecified)	-	-	-	24.7	-	-
CC(C)(C)c1ccc(OCC(O)CNC(=O)c2ccccc2C(=O)O)cc1 (stereo unspecified)	-	-	-	-	.	.
C/C(=N\Nc1nc2ccccc2s1)c1ccc(Br)s1	-	.	-	31	-	20
O=C(CSc1nnc(COc2ccccc2)n1Cc1ccco1)c1ccc(F)cc1	-	-	-	20.2	-	-
COc1cc(C)c(C)cc1S(=O)(=O)N1CCN(Cc2ccc3c(c2)OCO3)CC1	-	-	-	24	-	-
CC(=O)N(CCC(Cc1ccccc1)c1ccc2c(c1)OCO2)Cc1ccccc1F (stereo unspecified)	-	-	-	20.9	-	-
S=c1[nH]nc(-c2cccc(Br)c2)o1	-	-	-	24.3	-	-
CC12COC3(C(=O)Nc4ccccc4)CC1CCC32C (stereo unspecified)	-	.	-	-	.	.
Fc1ccc(-c2nn3c(C4COc5ccccc5O4)nnc3s2)cc1 (stereo unspecified)	-	-	-	21.0	-	-
CC(C)COc1ccc(Br)cc1CNC(C)(C)C	-	.	-	27.8	-	-
Cc1[nH]n(-c2ccccc2)c(=O)c1C=NCC1CCCO1 (stereo unspecified)	-	.	-	-	.	.
O=C(CCCCN1CCCCC1)c1ccc2c(c1)Cc1ccccc1-2	-	.	-	24	-	-
Clc1ccc(OCCN2CCN(c3ncnc4sccc34)CC2)cc1	-	-	-	26.0	-	19.9
COC(=O)c1c(NC(=O)Cc2cccs2)sc(C(=O)NC2CCCCC2)c1C	-	-	-	-	.	.
O=C(Nc1ccc(S(=O)(=O)NC2=NCCCCC2)cc1)c1ccco1	-	.	-	-	.	.
CCOC(=O)C1CCCN(CC(=O)c2c[nH]c3ccc(C)cc23)C1 (stereo unspecified)	-	.	-	.	.	.
CCCCCCCCNc1ncnc2ccccc12	-	-	-	-	.	.
O=C(NCc1ccco1)c1nc(-c2ccc(F)cc2)no1	-	.	-	24	-	-
COc1ccc(C(=O)Nc2cc3c(cc2OC)CCCC3)cc1Br	-	-	-	29	-	-
COc1ccc(/C=C/C2=CC(C)(C)NC(=S)N2)cc1OC	-	.	-	-	.	.
Cc1cc(NC(=O)c2cc3n(n2)C(C(F)(F)F)CC(c2ccc(Cl)c(Cl)c2)N3)no1 (stereo unspecified)	-	-	-	21	-	-
CSc1ccc(-c2nc3cnccn3c2Nc2ccc3c(c2)OCO3)cc1	-	-	-	27.6	-	-
CCn1c2ccccc2c2cc(NC(=O)c3cc(OC)cc(OC)c3)ccc21	-	-	-	-	.	.
O=C(NCCc1ccncc1)c1ccccc1F	-	-	-	-	.	.
